Experimental findings from the RNAGym collection of RNA variant scans (doi:10.1126/science.aae0568) are described below.

Fewer inactive variants are shown than the library holds.

B1: tRNA (parent)
chain: GUUCCGUUGGCGUAAUGGUAACGCGUCUCCCUCCUAAGGAGAAGACUGCGGGUUCGAGUCCCGUACGGAACG

In this data set the parent is B1. Briefly: yeast fitness relative to wild type (ratio to wild type); higher = fitter; tRNA-Arg(CCU), competitive growth, 37 C, YPD. An outline of the steps: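 Amplicons of the tRNA-Arg(CCU) gene were sequenced, 100-nucleotide paired-end, from the start population and from each end population of a pooled yeast competition. The competition, in six parallel replicates, lasted 24 hours in YPD at 37°C. Fitness relative to wild type was calculated from changes in genotype frequencies. Genotypes had to have ≥ 100 starting reads, and estimates < 0.5 were set to 0.5.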
As to GUUCCGUUGGCGUAAUGGUAACGCGUCUCCUUCCUAAGGAAAAGACUGCGGGUUCGAGUCCCGUACGGUACG [C31U G41A A69U], the yeast fitness worked out at 0.808.

In the case of GUUCCGUUGGCGUAAUGGUAACGCGUCUCCUUCCUAAGGAGAAGACUGCGGGUUCAAGUCCCCUACGGAACG [C31U G56A G63C], the yeast fitness is at most 0.5. GUUCCGUUGGCGUAAUGGUAACGCGUCUCCUUCCUAAGGAGAAGACUGCGGGUUCGACUCACGUACGGUACG [C31U G58C C61A A69U]: the yeast fitness worked out at 0.505. The result for GUUCCGUUGGCGUAAUGGUAACGCGUCUCCUUCCUAAGGAGAAGACUGCGGCUUCGAGUACCGUACGGAACG [C31U G52C C60A] reads 0.632; that for GUUCCGUUGGCGUAAUGGUAACGCGUCUCCUUCCUAAGGAGAAAUCUGCGGGUUCGAGUCCCGUACGGAACG [C31U G44A A45U], 0.893.

With GUUCCGUUGGCGUAAUGGUAACGCGUCUCCUUCCUAACGAGAAGACUGCGCGUUUGAGUCCCGUACGGAACG [C31U G38C G51C C55U], the yeast fitness is at most 0.5.

In the case of GUUCCGUUGGCGUAAUGGUAACGCGUCUCCUUCCUAAGGAGAAGACUCCGGGUUAGAGUGCCGUACGGGACG [C31U G48C C55A C60G A69G], the yeast fitness was at most 0.5. The result for GUUCCGUUGGCGUAAUGGUAACGCGUCUCCUUCCUAAGAAGAAAACUGCGGGUUCGAGUCUCGUACGGAACG [C31U G39A G44A C61U] reads at most 0.5. To GUUCCGUUGGCGUAAUGGUAACGCGUCUCCUUCCUAAGGAGAAGACUGCGGGUUCAAGUCCCGUACGGAACG [C31U G56A] belongs 1.04.

Turning to GUUCCGUUGGCGUAAUGGUAACGCGUCUCCUUCCUAAGGAGAACACUGCGGGUUCGAGUCCCGUCCGGAACG [C31U G44C A65C], the yeast fitness amounted to 0.594. As for GUUCCGUUGGCGUAAUGGUAACGCGUCUCCUUCCUAAGGACAAGACUGCGGGUUCGAGUCCCGUACGGAACG [C31U G41C], the yeast fitness stood at 0.796. As to GUUCCGUUGGCGUAAUGGUAACGCGUCUCCUUCCUAAGGAGAAGACUGCAGGUUCGAGUCCCGUACGGAUCG [C31U G50A A70U], the yeast fitness was 0.677. The result for GUUCCGUUGGCGUAAUGGUAACGCGUCUCCUUCCUAACGAGAAGACUGCGGGUUCGAGUCCCAUACGCGACG [C31U G38C G63A G68C A69G] reads 0.673; that for GUUCCGUUGGCGUAAUGGUAACGCGUCUCCUUCCUAAGGAGAAGACUGCGGGUUCGAGUCCCCUACGGAACG [C31U G63C], 0.766; that for GUUCCGUUGGCGUAAUGGUAACGCGUCUCCUUCCUAAGGAGAAGACUGCGGCUUCGAGUCCCGUUCGGAACG [C31U G52C A65U], at most 0.5. As for GUUCCGUUGGCGUAAUGGUAACGCGUCUCCUUCCUAAGGAGAAGACUCCGGGUUCGAGUCCCGUACGGAACG [C31U G48C], the yeast fitness came out at 1.

Regarding GUUCCGUUGGCGUAAUGGUAACGCGUCUCCUUCCUAAGGAGAAGACUACGGGUUCGAGUCCCGUACGGAACG [C31U G48A], the yeast fitness stood at 0.949. The result for GUUCCGUUGGCGUAAUGGUAACGCGUCUCCUUCCUAAGGAGAAGACUCCGGGUUCGAGUCCCGUAUGGAACG [C31U G48C C66U] reads 0.741; that for GUUCCGUUGGCGUAAUGGUAACGCGUCUCCUUCCUAAGGAGAACACUGCGGGUUCGAGUUCCGUACGGAACG [C31U G44C C60U], 0.689. To GUUCCGUUGGCGUAAUGGUAACGCGUCUCCUUCCUAAGAAGAAGCCUGCGGGUUCGAGUCCCGUACGGAACG [C31U G39A A45C] belongs 0.677. The result for GUUCCGUUGGCGUAAUGGUAACGCGUCUCCUUCCUAAGGAGAAGACUGCGGGUUCGAGUCCCGUACUGGACG [C31U G67U A69G] reads 0.747; that for GUUCCGUUGGCGUAAUGGUAACGCGUCUCCUUCCUAAGCAGAAGACUGCGGGUUCGAAUCCCGUACGGAACG [C31U G39C G58A], 0.552.

GUUCCGUUGGCGUAAUGGUAACGCGUCUCCUUCCUAACGAGAAGACUGCGGCUUCGAGUCCCGUACGGAACG [C31U G38C G52C]: the yeast fitness was at most 0.5.

On to GUUCCGUUGGCGUAAUGGUAACGCGUCUCCUUCCUAAGGAGAAGACUGCAGGUUCGAGUCCCGUACGGAACG [C31U G50A], for which the yeast fitness came out at 0.904.

For the variant GUUCCGUUGGCGUAAUGGUAACGCGUCUCCUUCCUAAGGAGAAGACUACGGGUUCGAGUCCCGUACGGUACG [C31U G48A A69U], the yeast fitness is 0.757. The result for GUUCCGUUGGCGUAAUGGUAACGCGUCUCCUUCCUAAGGAGAAGACUGCGGGUUCGACGCGCGUACGGAACG [C31U G58C U59G C61G] reads at most 0.5; that for GUUCCGUUGGCGUAAUGGUAACGCGUCUCCUUCCUAAGGACACGACUGCGGGUUCGAGUCCCGUACGGAACG [C31U G41C A43C], 0.722; that for GUUCCGUUGGCGUAAUGGUAACGCGUCUCCUUCCUAAGCAGAAGACUGCGGCUUCGAGUCCCGUACGGAACG [C31U G39C G52C], at most 0.5. The result for GUUCCGUUGGCGUAAUGGUAACGCGUCUCCUUCCUAAGGAGAAGACUGCAGGUUCGAGUCCCGUACAGAACG [C31U G50A G67A] reads 0.63; that for GUUCCGUUGGCGUAAUGGUAACGCGUCUCCUUCCUAAGGAGAAGACUACGGGUUCGAGUCUCGUCCGGAACG [C31U G48A C61U A65C], at most 0.5; that for GUUCCGUUGGCGUAAUGGUAACGCGUCUCCUUCCUAAGGAGAAGACUGCGGGUUCGAAUCCCGUCCGGAACG [C31U G58A A65C], 0.65. In the case of GUUCCGUUGGCGUAAUGGUAACGCGUCUCCUUCCUAAGGACAAGACUGCGGGUUCGAGUCUCGUACGGAACG [C31U G41C C61U], the yeast fitness is 0.574. To GUUCCGUUGGCGUAAUGGUAACGCGUCUCCUUCCUAAGGAGAAGACUCCGGGUUCGAGUCCCGUACCGAACG [C31U G48C G67C] belongs 0.649; to GUUCCGUUGGCGUAAUGGUAACGCGUCUCCUUCCUAAGGAGAAGACUGCGGGUUCGAGUCCCGUACCGAACG [C31U G67C], 0.902; to GUUCCGUUGGCGUAAUGGUAACGCGUCUCCUUCCUAAGGAGAAGACUGCGGCUACGAGUCCCGUAUGGAACG [C31U G52C U54A C66U], at most 0.5. Regarding GUUCCGUUGGCGUAAUGGUAACGCGUCUCCUUCCUAAGGAGAAGACUACGGGUUCGAGUCACGUACGGAACG [C31U G48A C61A], the yeast fitness turned out to be 0.532. The result for GUUCCGUUGGCGUAAUGGUAACGCGUCUCCUUCCUAACGAGAAGACUGCGGGUUCGAGUCCCGUACGGAACG [C31U G38C] reads 0.845; that for GUUCCGUUGGCGUAAUGGUAACGCGUCUCCUUCCUAAGCUGAAGACUGCGGGUUCGAGUCCCGUACGGAACG [C31U G39C A40U], 0.838.
